SMILES strings stand for the structures. ≈ marks a conversion by molar mass, not a printed value.

The test system of assay [1] is Aspergillus fumigatus. Briefly: Synergistic antifungal activity against Aspergillus fumigatus GIMCC 3.19 assessed as fractional inhibitory concentration index in presence of Polyoxin B by checkerboard method. Format: functional. The method, boiled down: (§1)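 Checkerboard combined with two-fold broth dilution, pairing test compound with fluconazole or polyoxin B. FIC index = (MIC A combined/MIC A alone) + (MIC B combined/MIC B alone); >2 antagonistic, 1–2 additive, ≤1 synergistic. Three independent repeats.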

In assay [2] the test system is Candida albicans. Description: Synergistic antifungal activity against Candida albicans ATCC 90023 assessed as fractional inhibitory concentration index in presence of Polyoxin B by checkerboard method. The format is functional. The essentials:
as §1

In assay [3] the test system is Candida albicans. Description: Antifungal activity against Candida albicans ATCC 76615 incubated for 48 hrs by two-fold broth dilution analysis. The format is functional. The method, boiled down: (§2)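 Stock solutions in DMSO, diluted to 0.25–512 µg/mL; two-fold serial broth dilution in 96-well plates. Fungi grown on modified Sabouraud chloramphenicol agar (1% peptone, 2% glucose, […]). Incubated 48 h at 37 °C, then MIC (µg/mL) recorded. Fluconazole and polyoxin B as positive controls; each group tested in triplicate.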
(In general: Dilution methods test growth across graded concentrations, often in twofold steps.)

The next assay concerns Pseudomonas aeruginosa. Briefly: Antibacterial activity against Pseudomonas aeruginosa ATCC 9027. The format is functional. The essentials: (§3)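 Two-fold serial broth dilution in 96-well plates following National Committee standards; compounds tested at different concentrations. Medium: beef extract peptone (1% peptone, 0.3% beef extract, 0.5% NaCl). Incubation 18–24 h. MIC recorded; streptomycin and norfloxacin as control drugs; each group tested in triplicate.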

Assay [4] has as its system Cryptococcus neoformans. Description: Synergistic antifungal activity against Cryptococcus neoformans ATCC 32719 assessed as fractional inhibitory concentration index in presence of Polyoxin B by checkerboard method. The format is functional. The method, boiled down:
as §1

Assay [5] deals with Cryptococcus neoformans. Description: Antifungal activity against Cryptococcus neoformans ATCC 32719 incubated for 48 hrs by two-fold broth dilution analysis. Format: functional. The essentials:
as §2

The next assay relates to Bacillus subtilis. Briefly: Antibacterial activity against Bacillus subtilis ATCC 6633. The format is functional. The essentials: as §3
Assay [6] deals with Aspergillus fumigatus. Briefly: Antifungal activity against Aspergillus fumigatus GIMCC 3.19 incubated for 48 hrs by two-fold broth dilution analysis. Format: functional. The essentials:
as §2

The next assay concerns Candida tropicalis. Briefly: Inhibition of Candida tropicalis ATCC 750 chitin synthase at 300 ug/ml using UDP-GlcNAc as substrate relative to control. The settings on record: dose 300.0 µg/ml. The method, boiled down: (§4)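 Chitin synthase prepared from C. tropicalis ATCC 750 by low- and high-speed centrifugation. DMSO stocks (10 mg/mL) diluted in 50 mM Tris-HCl pH 7.5; test concentrations 300–9.375 µg/mL. Chitin synthesized in WGA-coated wells, bound with WGA-HRP, washed, developed with TMB/H2O2, stopped with 2 M H2SO4, OD read. Duplicate; polyoxin B positive control.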

Assay [7] concerns Aspergillus flavus. Description: Antifungal activity against Aspergillus flavus ATCC 16870 incubated for 48 hrs by two-fold broth dilution analysis. The format is functional. The essentials:
as §2

In assay [8] the test system is Candida albicans. Description: Antifungal activity against Candida albicans ATCC 90023 incubated for 48 hrs by two-fold broth dilution analysis. The format is functional. The essentials:
as §2

A short description of assay [9]: Noncompetitive inhibition of Candida tropicalis ATCC 750 chitin synthase using […] as substrate by Lineweaver-Burk plot. The essentials: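 Same WGA-capture chitin synthase assay, run with UDP-GlcNAc at 0.5, 1.0, 1.5 and 2.0 mM and inhibitor at 0, 0.032, 0.126 and 0.25 mM. Inhibition type read from Lineweaver-Burk plots; Ki taken from the intersection of the lines.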

Assay [10] relates to Aspergillus flavus. Briefly: Synergistic antifungal activity against Aspergillus flavus ATCC 16870 assessed as fractional inhibitory concentration index in presence of fluconazole by checkerboard method. The format is functional. The method, boiled down:
as §1

Assay [11] has as its system Candida albicans. Briefly: Synergistic antifungal activity against Candida albicans ATCC 76615 assessed as fractional inhibitory concentration index in presence of fluconazole by checkerboard method. Format: functional. The essentials: as §1
In assay [12] the test system is Aspergillus fumigatus. Description: Synergistic antifungal activity against Aspergillus fumigatus GIMCC 3.19 assessed as fractional inhibitory concentration index in presence of fluconazole by checkerboard method. Format: functional. The method, boiled down:
as §1

In assay [13] the test system is Candida albicans. Description: Synergistic antifungal activity against Candida albicans ATCC 90023 assessed as fractional inhibitory concentration index in presence of fluconazole by checkerboard method. The format is functional. The essentials:
as §1

The test system of assay [14] is Staphylococcus aureus. Briefly: Antibacterial activity against Staphylococcus aureus ATCC 25923. The format is functional. The method, boiled down: as §3
The next assay concerns Escherichia coli. Description: Antibacterial activity against Escherichia coli JM 109.
Assay [15] relates to Cryptococcus neoformans. Briefly: Synergistic antifungal activity against Cryptococcus neoformans ATCC 32719 assessed as fractional inhibitory concentration index in presence of fluconazole by checkerboard method. Format: functional. The essentials: as §1
A further assay deals with Proteus vulgaris. Description: Antibacterial activity against Bacillus proteus ATCC 8427. Format: functional. The method, boiled down: as §3
For assay [16], the system named is Aspergillus flavus. Briefly: Synergistic antifungal activity against Aspergillus flavus ATCC 16870 assessed as fractional inhibitory concentration index in presence of Polyoxin B by two-fold broth dilution checkerboard method. Format: functional. The essentials: as §1
In assay [17] the test system is Staphylococcus aureus. Description: Antibacterial activity against methicillin-resistant Staphylococcus aureus N. 315. Format: functional. The essentials: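 Two-fold serial broth dilution in 96-well plates per national clinical standard; beef extract peptone medium (1% peptone, 0.3% beef extract, 0.5% NaCl, […]). Compounds from DMSO stock diluted to test concentrations; incubation 18–24 h. MIC recorded; each group tested independently in triplicate.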

The test system of assay [18] is Candida albicans. Description: Synergistic antifungal activity against Candida albicans ATCC 76615 assessed as fractional inhibitory concentration index in presence of Polyoxin B by checkerboard method. The format is functional. The method, boiled down: as §1
The nature of assay [19]: Inhibition of Candida tropicalis ATCC 750 chitin synthase using UDP-GlcNAc as substrate. The essentials: as §4

One may read the MIC as the least concentration at which growth counts as inhibited. Low values mean a more susceptible organism, high ones a less susceptible organism. A word on the inhibition: it is the relative decrease from the control value, in per cent. The low end stands for little suppression, the high end for strong suppression. Usually Ki stands for the dissociation constant of the complex between target and ligand, obtained from inhibition or displacement. Read a low Ki as a stronger hold on the target. Usually IC50 stands for the concentration that gives 50% inhibition. Higher therefore signals lower potency. On to `Cc1cccc(NC(=O)/C=C/C(=O)NC2Cc3ccccc3NC2=O)c1` (configuration not stated), for which the “fractional inhibitory concentration index (FICI)” value in the assay with Aspergillus fumigatus [1] is listed as 0.75; in the assay with Candida albicans [2], 0.375; with Cryptococcus neoformans [4], 2; in the assay with Aspergillus flavus [10], 1.5; in the assay with Candida albicans [11] it was 1.5; in the assay with Aspergillus fumigatus [12] it was 0.75. Further, the “fractional inhibitory concentration index (FICI)” value in the assay with Candida albicans [13] is 0.5; with Cryptococcus neoformans [15], 1.5; in the assay with Aspergillus flavus [16] it was 1; in the assay with Candida albicans [18], 1. The MIC was 2 µg/mL (≈ 5.72 µM) with Candida albicans [3]; 512 µg/mL (≈ 1470 µM) against Pseudomonas aeruginosa; 64 µg/mL (≈ 183 µM) in the assay with Cryptococcus neoformans [5]; 256 µg/mL (≈ 733 µM) against Bacillus subtilis; 4 µg/mL (≈ 11.4 µM) with Aspergillus fumigatus [6]; 2 µg/mL (≈ 5.72 µM) in the assay with Aspergillus flavus [7]. Besides, the MIC in the assay with Candida albicans [8] came out at 1 µg/mL (≈ 2.86 µM); in the assay with Staphylococcus aureus [14] it was 128 µg/mL (≈ 366 µM); in the assay with Escherichia coli it was 512 µg/mL (≈ 1470 µM); against Proteus vulgaris, 256 µg/mL (≈ 733 µM); against Staphylococcus aureus [17] it was 512 µg/mL (≈ 1470 µM). The compound also yielded an inhibition in the assay with Candida tropicalis of 78.3%. This compound registered a Ki in assay [9] of 120 µM. In addition, the IC50 in assay [19] turned out to be 90 µM.

Turning to `COc1ccccc1NC(=O)/C=C/C(=O)NC1Cc2ccccc2NC1=O` (configuration not stated), the “fractional inhibitory concentration index (FICI)” value in the assay with Aspergillus fumigatus [1] amounted to 0.375; in the assay with Candida albicans [2], 0.375; with Cryptococcus neoformans [4], 1; in the assay with Aspergillus flavus [10], 1; with Candida albicans [11] it was 0.75; in the assay with Aspergillus fumigatus [12], 0.375. Moreover, the “fractional inhibitory concentration index (FICI)” value was 0.5 with Candida albicans [13], 0.5 in the assay on Cryptococcus neoformans [15], 0.75 in the assay with Aspergillus flavus [16] and 0.5 in the assay with Candida albicans [18]. Also, the MIC in the assay with Candida albicans [3] was 1 µg/mL (≈ 2.74 µM); against Pseudomonas aeruginosa it was 512 µg/mL (≈ 1400 µM); in the assay with Cryptococcus neoformans [5], 8 µg/mL (≈ 21.9 µM); in the assay with Bacillus subtilis, 256 µg/mL (≈ 701 µM); against Aspergillus fumigatus [6], 4 µg/mL (≈ 10.9 µM); in the assay on Aspergillus flavus [7], 2 µg/mL (≈ 5.47 µM). In addition, the MIC against Candida albicans [8] came out at 1 µg/mL (≈ 2.74 µM); in the assay on Staphylococcus aureus [14], 128 µg/mL (≈ 350 µM); in the assay on Escherichia coli it was 256 µg/mL (≈ 701 µM); with Proteus vulgaris, 256 µg/mL (≈ 701 µM); in the assay on Staphylococcus aureus [17] it was 256 µg/mL (≈ 701 µM). The same compound yielded an inhibition in the assay on Candida tropicalis of 82.3%. In assay [19], this compound yielded an IC50 of 160 µM.
